From PMC12062833 (RSC Medicinal Chemistry, 2025) come the findings set out here.

Molecules are shown by their SMILES. Values after ≈ are worked out from the molar mass of the structure shown.

Holding throughout (format): cell-based
For assay [1], the system named is LN-229 glioblastoma cells. The assay can be described thus: Antiproliferative assay. The note with it: Homo sapiens, LN-229, 72 h, read-out: IC50 LN-229. In outline:
(§1)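 Adherent lines were seeded at 500 (Capan-1), 1000 (LN-229, HCT-116) or 1500 (NCI-H460) cells/well and dosed after overnight incubation. Suspension lines were seeded at 2500 (HL-60, K-562, Z-138) or 5500 (DND-41) cells/well directly onto compound. Seven 5-fold concentrations ran from 100 to 0.006 μM for 72 h. Viability was read as MTS absorbance at 490 nm after 3 h, and IC50 was derived from OD values. Two independent experiments.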

Assay [2] relates to Capan-1 pancreatic adenocarcinoma cells. The experiment in a line: Antiproliferative assay. The conditions noted are these: Homo sapiens, CAPAN-1, 72 h, read-out: IC50 Capan-1. In outline:
as §1

For assay [3], the system named is HCT-116 colon carcinoma cells. The experiment in a line: Antiproliferative assay. The conditions noted are these: Homo sapiens, HCT-116, 72 h, read-out: IC50 HCT-116. In outline: as §1
In assay [4] the test system is NCI-H460 non-small cell lung cancer cells. The assay can be described thus: Antiproliferative assay. The conditions noted are these: Homo sapiens, NCI-H460, 72 h, read-out: IC50 NCI-H460. In outline:
as §1

Assay [5] has as its system HL-60 acute myeloid leukemia cells. The assay can be described thus: Antiproliferative assay. The note with it: Homo sapiens, HL-60, 72 h, read-out: IC50 HL-60. In outline: as §1
In assay [6] the test system is K-562 chronic myeloid leukemia cells. The experiment in a line: Antiproliferative assay. The conditions noted are these: Homo sapiens, K562, 72 h, read-out: IC50 K-562. Summed up: as §1
Assay [7] concerns Escherichia coli (ATCC 25922). The assay can be described thus: Antibacterial MIC, macrodilution method, E. coli. The note with it: ATCC25922, read-out: MIC E. coli. In outline: (§2)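 CLSI M07-A9 tube macrodilution. Strains were grown overnight on nutrient agar at 37 °C, and colonies were suspended in Mueller-Hinton broth. Inoculum was 1 × 10^6 per mL (5 × 10^5 per mL in test). DMSO stock was 5120 μg/mL. Final concentrations were 256 to […] in 2 mL. Tubes were incubated at 37 °C for 16–20 h. Controls were inoculum with and without 1% DMSO, and broth alone.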

Assay [8] concerns Pseudomonas aeruginosa (ATCC 9027). The assay can be described thus: Antibacterial MIC, macrodilution method, P. aeruginosa. The conditions noted are these: ATCC9027, read-out: MIC P. aeruginosa. In outline: as §2
The test system of assay [9] is Klebsiella pneumoniae (ATCC 27736). The assay can be described thus: Antibacterial MIC, macrodilution method, K. pneumoniae. The conditions noted are these: ATCC27736, read-out: MIC K. pneumoniae. In outline: as §2
The test system of assay [10] is Staphylococcus aureus (ATCC 25923). The experiment in a line: Antibacterial MIC, macrodilution method, S. aureus. The note with it: ATCC25923, read-out: MIC S. aureus. In outline:
as §2

Assay [11] deals with eight human tumor cell lines. The assay can be described thus: Antiproliferative assay, span over the panel of tumor cell lines. The conditions noted are these: 72 h, read-out: IC50 range across tested tumor cell lines. In outline: as §1

With `Fc1cc(-c2nc3ccccc3[nH]2)ccc1OCCN1CCOCC1` [Compound 21, 4-(2-(4-(1H-Benzo[d]imidazol-2-yl)-2-fluorophenoxy)ethyl)morpholine], the IC50 in assay [1], in assay [2], in [3], in [4], in assay [5] and in assay [6] was > 100 µM in each case.
For `Fc1ccc2nc(-c3ccc(OCc4cn(CCN5CCOCC5)nn4)c(F)c3)[nH]c2c1` [Compound 33, 4-(2-(4-((2-Fluoro-4-(6-fluoro-1H-benzo[d]imidazol-2-yl)phenoxy)methyl)-1H-1,2,3-triazol-1-yl)ethyl)morpholine], the IC50 in assay [1] was > 100 µM; in assay [2], 47 ± 4.3 µM; in assay [3] it was > 100 µM; in assay [4], > 100 µM; in [5], 65.1 ± 2.8 µM; in assay [6], 29.6 ± 1.9 µM. In addition, the MIC in assay [7], in assay [8], in assay [9] and in [10] was > 256 mg/L throughout.
With `Fc1ccc2nc(-c3ccc(OCCN4CCOCC4)cc3)[nH]c2c1` [Compound 19, 4-(2-(4-(6-Fluoro-1H-benzo[d]imidazol-2-yl)phenoxy)ethyl)morpholine], the IC50 was > 100 µM in [1]; ≥ 69.1 µM in [2]; > 100 µM in [3]; > 100 µM in assay [4]; > 100 µM in assay [5]; > 100 µM in [6]. The IC50 in assay [11] was in the range of 37.3 to 79.8 µM.
`CCN(CC)CCOc1ccc(-c2nc3ccc(Cl)cc3[nH]2)cc1` [Compound 15, 2-(4-(6-Chloro-1H-benzo[d]imidazol-2-yl)phenoxy)-N,N-diethylethan-1-amine]: the IC50 in assay [1] was 44 ± 0.8 µM; in assay [2], 25.1 ± 3.7 µM; in assay [3], 47.2 ± 1.8 µM; in [4], 41.3 ± 3.7 µM; in assay [5], 29.2 ± 2.2 µM; in assay [6] it was 8.7 ± 1.1 µM. In addition, the MIC in [7] is 256 mg/L (≈ 744 µM); in [8] it was > 256 mg/L; in [9], > 256 mg/L; in assay [10], > 256 mg/L.
On to `c1ccc2[nH]c(-c3ccc(OCc4cn(CCN5CCOCC5)nn4)cc3)nc2c1` [Compound 28, 4-(2-(4-((4-(1H-Benzo[d]imidazol-2-yl)phenoxy)methyl)-1H-1,2,3-triazol-1-yl)ethyl)morpholine], for which the IC50 in assay [1] was > 100 µM; in [2], 47.2 ± 0.4 µM; in assay [3], > 100 µM; in [4], > 100 µM; in assay [5], ≥ 70 µM; in assay [6] it was ≥ 88 µM. In addition, the MIC in assay [7] was 256 mg/L (≈ 633 µM); in [8] it was > 256 mg/L; in assay [9] it was > 256 mg/L; in assay [10], > 256 mg/L.
With `O=C(COc1ccc(-c2nc3ccccc3[nH]2)cc1)N1CCOCC1` [Compound 14, 2-(4-(1H-Benzo[d]imidazol-2-yl)phenoxy)-1-morpholinoethan-1-one], the IC50 in assay [1], in [2], in [3], in assay [4], in assay [5] and in assay [6] was > 100 µM each time. In addition, the minimal inhibitory concentration (MIC) in [7], in assay [8], in assay [9] and in [10] was > 256 mg/L each time.
Take `CCN(CC)CCOc1ccc(-c2nc3ccc(F)cc3[nH]2)cc1` [Compound 18, N,N-Diethyl-2-(4-(6-fluoro-1H-benzo[d]imidazol-2-yl)phenoxy)ethan-1-amine]: the IC50 in assay [1] was 44.1 ± 5.3 µM; in assay [2] it was 39.1 ± 2.1 µM; in assay [3], 61.1 ± 0.7 µM; in [4], 37.2 ± 4.3 µM; in assay [5] it was 51.9 ± 5.9 µM; in assay [6], 27.6 ± 3.3 µM.
As to `CC(C)(O/N=C(\C(=O)N[C@@H]1C(=O)N2C(C(=O)[O-])=C(C[n+]3ccccc3)CS[C@H]12)c1csc(N)n1)C(=O)O` [CAZ, ceftazidime, reference compound], the MIC in [7] is 0.5 mg/L (≈ 0.915 µM); in [8] it was 2 mg/L (≈ 3.66 µM); in [9], 256 mg/L (≈ 468 µM); in [10] it was 64 mg/L (≈ 117 µM).
Consider `O=C(COc1ccc(-c2nc3ccc(F)cc3[nH]2)cc1)N1CCOCC1` [Compound 20, 2-(4-(6-Fluoro-1H-benzo[d]imidazol-2-yl)phenoxy)-1-morpholinoethan-1-one], for which the IC50 in assay [1], in [2], in assay [3], in assay [4], in assay [5] and in assay [6] was > 100 µM throughout.
On to `Clc1ccc2nc(-c3ccc(OCc4cn(CCN5CCOCC5)nn4)cc3)[nH]c2c1` [Compound 29, 4-(2-(4-((4-(6-Chloro-1H-benzo[d]imidazol-2-yl)phenoxy)methyl)-1H-1,2,3-triazol-1-yl)ethyl)morpholine], for which the IC50 in [1] was > 100 µM; in assay [2], > 100 µM; in assay [3], > 100 µM; in assay [4], > 100 µM; in [5], ≥ 98.1 µM; in assay [6] it was > 100 µM. The MIC in assay [7], in assay [8], in assay [9] and in assay [10] was > 256 mg/L each time.
On to `Fc1cc(-c2nc3ccccc3[nH]2)ccc1OCc1cn(CCN2CCOCC2)nn1` [Compound 31, 4-(2-(4-((4-(1H-Benzo[d]imidazol-2-yl)-2-fluorophenoxy)methyl)-1H-1,2,3-triazol-1-yl)ethyl)morpholine], for which the IC50 is > 100 µM in assay [1]; 40.6 ± 2.5 µM in assay [2]; > 100 µM in [3]; > 100 µM in assay [4]; 66.1 ± 4 µM in assay [5]; 73 ± 3 µM in assay [6]. Moreover, the MIC in assay [7], in assay [8], in [9] and in assay [10] was > 256 mg/L each time.
`O=C(O)c1cn(C2CC2)c2cc(N3CCNCC3)c(F)cc2c1=O` [CIP, ciprofloxacin, reference compound]: the MIC in [7] is < 0.125 mg/L; in assay [8] it was 0.5 mg/L (≈ 1.51 µM); in assay [9], > 256 mg/L; in assay [10], 0.5 mg/L (≈ 1.51 µM).
Turning to `Fc1cc(-c2nc3ccc(Cl)cc3[nH]2)ccc1OCc1cn(CCN2CCOCC2)nn1` [Compound 32, 4-(2-(4-((4-(6-Chloro-1H-benzo[d]imidazol-2-yl)-2-fluorophenoxy)methyl)-1H-1,2,3-triazol-1-yl)ethyl)morpholine], the IC50 was > 100 µM in assay [1]; 54.9 ± 5.1 µM in assay [2]; > 100 µM in assay [3]; > 100 µM in assay [4]; > 100 µM in [5]; > 100 µM in assay [6]. In addition, the minimum inhibitory concentration (MIC) in [7], in assay [8], in assay [9] and in assay [10] was > 256 mg/L in each case.
As for `COc1cc([C@@H]2c3cc4c(cc3[C@@H](O[C@@H]3O[C@@H]5CO[C@@H](C)O[C@H]5[C@H](O)[C@H]3O)[C@H]3COC(=O)[C@H]23)OCO4)cc(OC)c1O` [Etoposide, reference compound], the IC50 in assay [1] was 0.03 µM; in assay [2], 3.4 ± 0.9 µM; in assay [3], 3.7 ± 0.3 µM; in assay [4], 6.1 ± 1.1 µM; in assay [5], 0.8 ± 0.2 µM; in [6], 4 ± 1.3 µM.
`Fc1ccc2nc(-c3ccc(OCc4cn(CCN5CCOCC5)nn4)cc3)[nH]c2c1` [Compound 30, 4-(2-(4-((4-(6-Fluoro-1H-benzo[d]imidazol-2-yl)phenoxy)methyl)-1H-1,2,3-triazol-1-yl)ethyl)morpholine]: the IC50 in assay [1] is > 100 µM; in assay [2], 58.8 ± 1.9 µM; in assay [3], > 100 µM; in [4] it was 46.9 ± 4.4 µM; in [5], ≥ 60.6 µM; in [6], > 100 µM. The MIC in assay [7], in assay [8], in [9] and in [10] was > 256 mg/L in each case.
Regarding `CCN(CC)CCOc1ccc(-c2nc3ccccc3[nH]2)cc1` [Compound 12, 2-(4-(1H-Benzo[d]imidazol-2-yl)phenoxy)-N,N-diethylethan-1-amine], the IC50 in assay [1] was ≥ 65.1 µM; in assay [2] it was 47.7 ± 3.2 µM; in assay [3], > 100 µM; in [4], 52.4 ± 1.3 µM; in assay [5], 46.4 ± 1.3 µM; in [6] it was 38.2 ± 4.5 µM. In addition, the MIC in assay [7], in assay [8], in assay [9] and in [10] was > 256 mg/L throughout.
